We go through 25 compounds from ChEMBL document CHEMBL1138667, “Phenylguanidines as selective nonpeptide melanocortin-5 receptor antagonists” (J Med Chem, 2004).

One may read the inhibition as how much of the control response was suppressed. Low values mean little suppression, high ones strong suppression. A word on the Ki: it is the equilibrium dissociation constant of an inhibitor or competing ligand from its target. Lower therefore signals tighter binding. What is called IC50 is the midpoint of a concentration-inhibition curve. Lower therefore signals greater potency in that assay.

The target in test [1] is T1, Melanocortin receptor 4 (Homo sapiens, UniProt P32245). Kind of test: Intrinsic activity as percentage of maximal melanocortin receptor 4 related cAMP production relative to alpha-MSH. Format: functional. For orientation: Cyclic AMP is a second messenger, typically raised through Gs and lowered through Gi signalling.
Test [2] has as its target T2, Melanocyte-stimulating hormone receptor (Homo sapiens, UniProt Q01726). As to the kind of experiment: Percentage inhibition of human melanocortin 1 receptor at 10 uM.
Target sequence in this assay (Q01726 whole entry, looked up): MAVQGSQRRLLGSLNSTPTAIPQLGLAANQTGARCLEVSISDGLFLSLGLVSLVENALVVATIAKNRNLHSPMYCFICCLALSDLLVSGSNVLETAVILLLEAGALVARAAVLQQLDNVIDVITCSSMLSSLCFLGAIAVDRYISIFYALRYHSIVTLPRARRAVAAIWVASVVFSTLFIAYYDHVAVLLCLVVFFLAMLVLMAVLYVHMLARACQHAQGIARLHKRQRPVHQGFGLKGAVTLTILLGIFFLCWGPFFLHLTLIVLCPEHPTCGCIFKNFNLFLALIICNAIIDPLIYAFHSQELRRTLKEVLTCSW
Test [3] deals with T3, Melanocortin receptor 5 (Homo sapiens, UniProt P33032). As to the kind of experiment: Inhibition of [125I]NDP-MSH binding to human Melanocortin 5 receptor expressed in HEK293 cells. Format: cell-based. The method in brief:
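Competitive binding on membranes from HEK293 cells stably expressing human MC5 receptor, with [125I]NDP-MSH as the radioligand. Inhibition of radioligand binding was measured and Ki derived from more than 3 determinations.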

In test [4] the target is Melanocortin receptor 3 (Homo sapiens, UniProt P41968). As to the kind of experiment: Binding affinity for human melanocortin 3 receptor. The method in brief:
(§1)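 Human MC1, MC3 or MC4 receptor expressed in HEK293 cells. Membranes bearing each receptor were used in a competitive binding assay measuring inhibition of [125I]NDP-MSH binding, with inhibition curves generated.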

Test [5] concerns the target T3, Melanocortin receptor 5. Kind of test: Inhibition of human Melanocortin 5 receptor.
In test [6] the target is T2, Melanocyte-stimulating hormone receptor. Kind of test: Binding affinity for human melanocortin 1 receptor. Summed up:
as §1
Target sequence in this assay (Q01726 whole entry): as the sequence (Q01726 whole entry, looked up) above

Test [7] deals with T1, Melanocortin receptor 4. Kind of test: Binding affinity for human melanocortin 4 receptor. Summed up:
as §1

T1 sequence (P32245 whole entry): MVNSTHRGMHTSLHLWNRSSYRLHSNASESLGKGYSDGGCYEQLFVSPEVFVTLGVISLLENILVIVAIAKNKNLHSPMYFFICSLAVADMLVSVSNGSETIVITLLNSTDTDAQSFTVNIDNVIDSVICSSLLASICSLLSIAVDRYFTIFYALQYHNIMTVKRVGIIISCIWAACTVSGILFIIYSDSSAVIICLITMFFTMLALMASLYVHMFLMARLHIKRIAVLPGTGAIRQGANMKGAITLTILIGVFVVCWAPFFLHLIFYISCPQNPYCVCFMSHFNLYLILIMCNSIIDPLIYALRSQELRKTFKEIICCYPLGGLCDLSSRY
T3 sequence (P33032 whole entry): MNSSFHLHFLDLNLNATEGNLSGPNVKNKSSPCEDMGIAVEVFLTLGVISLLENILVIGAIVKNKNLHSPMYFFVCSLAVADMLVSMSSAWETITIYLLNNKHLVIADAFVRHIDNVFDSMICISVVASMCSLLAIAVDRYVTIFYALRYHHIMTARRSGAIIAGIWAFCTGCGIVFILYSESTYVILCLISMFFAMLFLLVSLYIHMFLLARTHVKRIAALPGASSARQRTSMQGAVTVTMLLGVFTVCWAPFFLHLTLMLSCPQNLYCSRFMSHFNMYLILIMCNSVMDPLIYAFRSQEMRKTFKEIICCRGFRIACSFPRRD
Sequence of Melanocortin receptor 3 (P41968 whole entry): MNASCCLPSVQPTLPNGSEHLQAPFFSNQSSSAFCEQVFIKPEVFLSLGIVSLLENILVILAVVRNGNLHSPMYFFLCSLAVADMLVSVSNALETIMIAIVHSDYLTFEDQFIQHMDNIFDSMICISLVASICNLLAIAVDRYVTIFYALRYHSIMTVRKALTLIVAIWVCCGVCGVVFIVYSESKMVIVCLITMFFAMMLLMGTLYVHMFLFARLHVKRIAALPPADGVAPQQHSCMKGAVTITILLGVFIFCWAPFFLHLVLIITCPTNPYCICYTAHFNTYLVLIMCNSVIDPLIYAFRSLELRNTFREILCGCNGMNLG

`C[C@@H]1CN(/C(=N/c2ccc(C(=O)NCCc3ccc(Cl)cc3Cl)cc2)NC2CCCCC2)CCN1` yielded an IA in test [1] of 37%. Further, the inhibition in test [2] was found to be 25%.
The compound `CC1C(=O)NCCN1C(=NC1CCCCC1)Nc1ccc(C(=O)NCCc2ccc(Cl)cc2Cl)cc1` (stereo not given) yielded a Ki in test [3] of 1050 nM.
Regarding `C[C@@H]1CN[C@@H](C)CN1/C(=N/c1ccc(C(=O)NCCc2ccc(Cl)cc2Cl)cc1)NC1CCCCC1`, the Ki was 2800 nM in test [4], 360 nM in test [6], 5.9 nM in test [3] and 840 nM in test [7]. In addition, half-maximal inhibition in test [5] (IC50) required 380 nM.
For the compound `O=C(NCCc1ccc(Cl)cc1Cl)c1ccc(NC(=NC2CCCCC2)N2CCN(c3ncccn3)CC2)cc1`, in test [3], the affinity corresponds to a Ki of 305 nM.
For the compound `C[C@@H]1CN(C(=NC2CCCCC2)Nc2ccc(C(=O)NCCc3ccc(Cl)cc3Cl)cc2)CCN1`, the Ki is 3500 nM in test [4], 2.1 nM in test [3] and 840 nM in test [7]. The compound also showed an IC50 in test [5] of 70 nM.
Take `Cc1ccc(C)c(N2CCN(C(=NC3CCCCC3)Nc3ccc(C(=O)NCCc4ccc(Cl)cc4Cl)cc3)CC2)c1`: in test [3], the Ki turned out to be 1760 nM.
As for `CC(C)(N)C/N=C(\Nc1ccc(C(=O)NCCc2ccc(Cl)cc2Cl)cc1)NC1CCCCC1`, the figures for the Ki in test [4], in test [3] and in test [7] were 2400 nM, 5.3 nM and 1300 nM, respectively. This compound returned an IA in test [1] of 45%. For the same compound, the IC50 in test [5] was determined as 530 nM. In test [2], this compound showed an inhibition of 27%.
In test [3], `O=C(NCCc1ccc(Cl)cc1Cl)c1ccc(NC(=NC2CCCCC2)N2CCC(N3CCCC3)CC2)cc1` registered a Ki of 77 nM. This counts as double-digit nanomolar.
Consider `CN1CCN(/C(=N/c2ccc(C(=O)NCCc3ccc(Cl)cc3Cl)cc2)NC2CCCCC2)CC1`, for which, in test [3], the affinity, expressed as Ki, was 50 nM.
`CC1CN(C(=NC2CCCCC2)Nc2ccc(C(=O)NCCc3ccc(Cl)cc3Cl)cc2)CC(C)O1` (stereo not given) came in with a Ki in test [3] of 350 nM. Against the preceding compound, the Ki is about 7-fold higher.
As to `O=C(NCCc1ccc(Cl)cc1Cl)c1ccc(NC(=NC2CCCCC2)N2CCN(Cc3ccccc3)CC2)cc1`, the affinity in test [3], expressed as Ki, was 44 nM.
Consider `O=C(NCCc1ccc(Cl)cc1Cl)c1ccc(N/C(=N/C2CCCCC2)N2CCNCC2)cc1`, for which the IA in test [1] stood at 28%.
Turning to `CC1CN(C(=NC2CCCCC2)Nc2ccc(C(=O)NCCc3ccc(Cl)cc3Cl)cc2)CC(C)N1` (stereo not given), the Ki was found to be 3900 nM in test [4], 11 nM in test [3] and 590 nM in test [7]. The IC50 in test [5] worked out at 89 nM.
For `CNC1CCN(/C(=N/c2ccc(C(=O)NCCc3ccc(Cl)cc3Cl)cc2)NC2CCCCC2)C1` (stereo not given), the Ki in test [4] stood at 2300 nM; in test [3] it was 36 nM; in test [7], 1400 nM. In addition, in test [1], the IA worked out at 36%. Moreover, the IC50 in test [5] stood at 630 nM. For the same compound, in test [2], the inhibition came out at 27%.
Turning to `O=C(NCCc1ccc(Cl)cc1Cl)c1ccc(NC(=NC2CCCCC2)N2CCNCC2)cc1`, the Ki was determined as 2200 nM in test [4], 400 nM in test [6], 18 nM in test [3] and 650 nM in test [7]. In test [5], the IC50 was 460 nM.
In the case of `C[C@H]1CN(/C(=N/c2ccc(C(=O)NCCc3ccc(Cl)cc3Cl)cc2)NC2CCCCC2)CCN1`, the results for the Ki in test [4], in test [3] and in test [7] were 2800 nM, 21 nM and 580 nM, respectively. Moreover, in test [1], the IA turned out to be 65%. Moreover, the IC50 in test [5] came to 380 nM. For the same compound, the inhibition in test [2] was determined as 29%.
In test [3], `O=C(NCCc1ccc(Cl)cc1Cl)c1ccc(NC(=NC2CCCCC2)N2CCN(c3ccccc3)CC2)cc1` displayed a Ki of 290 nM.
For `CCCN(CCC)/C(=N/c1ccc(C(=O)NCCc2ccc(Cl)cc2Cl)cc1)NC1CCCCC1`, in test [3], the affinity, expressed as Ki, was 360 nM.
The same measure, in the same setting: under `O=C1CN(C(=NC2CCCCC2)Nc2ccc(C(=O)NCCc3ccc(Cl)cc3Cl)cc2)CCN1` stands 560 nM; under `NC1CCN(C(=NC2CCCCC2)Nc2ccc(C(=O)NCCc3ccc(Cl)cc3Cl)cc2)CC1`, 230 nM.
In the case of `O=C(NCCc1ccc(Cl)cc1Cl)c1ccc(N/C(=N\C2CCNC2)NC2CCCCC2)cc1` (stereo not given), the Ki stood at 2500 nM in test [4], 1900 nM in test [6], 26 nM in test [3] and 1500 nM in test [7]. Moreover, the IC50 in test [5] came to 530 nM.
For the compound `CC1CN(/C(=N/c2ccc(C(=O)NCCc3ccc(Cl)cc3Cl)cc2)NC2CCCCC2)CC(C)N1` (stereo not given), in test [1], the IA came out at 76%. In addition, in test [2], the inhibition amounted to 23%.
Regarding `O=C(NCCc1ccc(Cl)cc1Cl)c1ccc(NC(=NC2CCCCC2)NCc2cc(F)cc(F)c2)cc1`, affinity in test [3] was put at a Ki of 70 nM.
Regarding `CN(/C(=N/c1ccc(C(=O)NCCc2ccc(Cl)cc2Cl)cc1)NC1CCCCC1)C1CCCCC1`, in test [3], affinity was put at a Ki of 91 nM.
In turn, `CC1CC(C)CN(C(=NC2CCCCC2)Nc2ccc(C(=O)NCCc3ccc(Cl)cc3Cl)cc2)C1` (stereo not given) returned a Ki in test [3] of 144 nM.
